Columns and labels:
Homo sapiens [1] = assay: Toxicity in healthy human assessed as occurrence of fatigue at 87.5 mg, po administered as single dose coadministered with 100 mg of ritonavir; format: organism-based; conditions: in vivo
[2] = Apparent volume of distribution at steady state in healthy human at 62.5 mg, po administered as single dose coadministered with 100 mg of ritonavir; format: ADME, organism-based; conditions: in vivo, read-out: Vss/F
How it was run: (§1)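 Healthy male volunteers, fasted overnight, got one oral dose of BILR 355 in PEG solution with 200 ml water. Ritonavir 100 mg was given 10 h before and again with the dose. Plasma was sampled (EDTA) from predose to 144 h and assayed by validated LC-MS/MS. Cmax and Vz/F came from noncompartmental analysis. Vss/F = CL/F·(MRTp.o. − 1/Ka), with Ka from compartmental modelling.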

Homo sapiens [3] = assay: Toxicity in healthy human assessed as occurrence of neurological eyelid disorder at 5 mg, po administered as single dose relative to control; format: organism-based; conditions: in vivo
[4] = Tmax in high fat fed healthy human at 50 mg, po administered as single dose coadministered with 100 mg of ritonavir; format: ADME, organism-based; conditions: in vivo
[5] = Drug excretion in healthy human urine assessed as unchanged drug at 100 mg, po administered as single dose by high-pressure liquid chromatography-tandem mass spectrometry/mass spectrometry method; format: ADME, organism-based; conditions: read-out: Drug uptake
How it was run: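 Urine was collected by weight after one oral dose of BILR 355 in PEG solution in fasted healthy males. Intervals were predose blank, 0-6, 6-24 and 24-72 h, with the bladder voided before each. Aliquots were stored at −20°C and assayed by LC-MS/MS. fe = amount of unchanged drug excreted (Ae) as a percentage of the administered dose.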

Homo sapiens [6] = assay: Toxicity in healthy human assessed as occurrence of headache at 5 mg, po administered as single dose relative to control; format: organism-based; conditions: in vivo
[7] = Mean residence time in healthy human at 87.5 mg, po administered as single dose coadministered with 100 mg of ritonavir; format: ADME, organism-based; conditions: in vivo
[8] = Apparent volume of distribution in terminal phase in healthy human at 25 mg, po administered as single dose coadministered with 100 mg of ritonavir; format: ADME, organism-based; conditions: in vivo, read-out: Vz/F; how it was run: as §1
[9] = Drug excretion in healthy human urine assessed as unchanged drug at 37.5 mg, po administered as single dose coadministered with 100 mg of ritonavir by high-pressure liquid chromatography-tandem mass spectrometry/mass spectrometry method; format: ADME, organism-based; conditions: read-out: Drug uptake
How it was run: (§2)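 Ritonavir 100 mg was given 10 h before and with one oral dose of BILR 355 in PEG solution. Urine was collected by weight as predose blank, then 0-6, 6-24 and 24-72 h, stored at −20°C and assayed by LC-MS/MS. fe = unchanged drug excreted (Ae) as a percentage of dose. Line 50: high-fat breakfast 30 min before dosing.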

[10] = Apparent oral clearance in healthy human at 50 mg, po administered as single dose coadministered with 100 mg of ritonavir; format: ADME, organism-based; conditions: in vivo
How it was run: (§3)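 Healthy male volunteers, fasted. Ritonavir 100 mg given 10 h before and again together with single oral BILR 355 in PEG solution. EDTA plasma sampled predose to 144 h. LC-MS/MS assay after protein precipitation. Noncompartmental analysis, AUC by linear up/log down trapezoidal rule; Vss = CL/F·(MRTp.o. − 1/Ka).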

Homo sapiens [11] = assay: Toxicity in healthy human assessed as occurrence of herpes simplex at 50 mg, po administered as single dose relative to control; format: organism-based; conditions: in vivo
[12] = AUC (0 to last) in healthy human at 5 mg, po administered as single dose coadministered with 100 mg of ritonavir; format: ADME, organism-based; parameters: dose 5 mg, time 0 - last, route oral; conditions: plasma; how it was run: as §3
Homo sapiens [13] = assay: Ratio of Cmax in human at 50 mg, po in presence of 100 mg of ritonavir to Cmax in human at 50 mg, po; format: ADME, organism-based; conditions: in vivo
Homo sapiens [14] = assay: Toxicity in healthy human assessed as occurrence of aphthous stomatitis at 62.5 mg, po administered as single dose coadministered with 100 mg of ritonavir; format: organism-based; conditions: in vivo
Homo sapiens [15] = assay: Toxicity in healthy human assessed as occurrence of increase in alanine aminotransferase level at 50 mg, po administered as single dose relative to control; format: organism-based; conditions: in vivo
[16] = AUC (0 to last) in healthy human at 25 mg, po administered as single dose; format: ADME, organism-based; parameters: dose 25 mg, route oral, time 0 - last; conditions: plasma
How it was run: (§4)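 Healthy male volunteers, six active plus two placebo per dose group, single oral dose in PEG solution with 200 ml water after overnight fast; breakfast 60 to 90 min post-dose. EDTA plasma sampled predose to 144 h. Assayed by validated LC-MS/MS after protein precipitation. Noncompartmental analysis, AUC by linear up/log down trapezoidal rule; Vss = CL/F·(MRTp.o. − 1/Ka).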

Homo sapiens [17] = assay: Toxicity in healthy human assessed as occurrence of diarrhea at 62.5 mg, po administered as single dose coadministered with 100 mg of ritonavir; format: organism-based; conditions: in vivo
Homo sapiens [18] = assay: Toxicity in healthy human assessed as occurrence of maculopapular rash at 25 mg, po administered as single dose coadministered with 100 mg of ritonavir; format: organism-based; conditions: in vivo
Homo sapiens [19] = assay: Toxicity in healthy human assessed as occurrence of nausea at 75 mg, po administered as single dose relative to control; format: organism-based; conditions: in vivo
Homo sapiens [20] = assay: Toxicity in healthy human assessed as occurrence of maculopapular rash at 62.5 mg, po administered as single dose coadministered with 100 mg of ritonavir; format: organism-based; conditions: in vivo
Homo sapiens [21] = assay: Toxicity in healthy human assessed as occurrence of diarrhea at 25 mg, po administered as single dose coadministered with 100 mg of ritonavir; format: organism-based; conditions: in vivo
Homo sapiens [22] = assay: Toxicity in healthy human assessed as occurrence of increase in alanine aminotransferase level at 1 mg, po administered as single dose relative to control; format: organism-based; conditions: in vivo
[23] = Drug excretion in healthy human urine assessed as unchanged drug at 62.5 mg, po administered as single dose coadministered with 100 mg of ritonavir by high-pressure liquid chromatography-tandem mass spectrometry/mass spectrometry method; format: ADME, organism-based; conditions: read-out: Drug uptake; how it was run: as §2
Homo sapiens [24] = assay: Toxicity in healthy human assessed as occurrence of frequent bowel movements at 5 mg, po administered as single dose relative to control; format: organism-based; conditions: in vivo
Homo sapiens [25] = assay: Ratio of Cmax in human at 75 mg, po in presence of 100 mg of ritonavir to Cmax in human at 75 mg, po; format: ADME, organism-based; conditions: in vivo
Homo sapiens [26] = assay: Toxicity in healthy human assessed as occurrence of diarrhea at 50 mg, po administered as single dose coadministered with 100 mg of ritonavir; format: organism-based; conditions: in vivo
Homo sapiens [27] = assay: Ratio of half life in human at 75 mg, po in presence of 100 mg of ritonavir to half life in human at 75 mg, po; format: ADME, organism-based; conditions: in vivo
Homo sapiens [28] = assay: AUC (0 to infinity) in healthy human at 75 mg, po administered as single dose; format: ADME, organism-based, Plasma; parameters: dose 75 mg, route oral, time infinity; conditions: in vivo; how it was run: as §4
[29] = Cmax in high fat fed healthy human at 50 mg, po administered as single dose coadministered with 100 mg of ritonavir by high-pressure liquid chromatography-tandem mass spectrometry/mass spectrometry method; format: ADME, organism-based; parameters: dose 50 mg, route oral; conditions: in vivo
How it was run: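 Fed cohort: healthy males ate an FDA-recipe high-fat breakfast (about 150/250/500-600 cal from protein/carbohydrate/fat) 30 min before a 50 mg oral dose of BILR 355 in PEG solution. Ritonavir 100 mg was given 10 h before and with the dose. Plasma was sampled over 144 h and assayed by LC-MS/MS. Noncompartmental analysis gave Cmax and Vz/F. Vss/F = CL/F·(MRTp.o. − 1/Ka).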

## CCN1c2ncc(CCOc3cc[n+]([O-])c4ccccc34)cc2C(=O)N(C)c2cccnc21 [BILR 355]
Homo sapiens [1]
  Activity: 0%
[2]
  Vd/F: 113 L
Homo sapiens [3]
  Activity: 0%
[4]
  Tmax: 6 h
[5]
  dose excreted: 0.816%
Homo sapiens [6]
  Activity: 0%
[7]
  MRT: 14.6 h
[8]
  Vd/F: 97.6 L
[9]
  dose excreted: 4.58%
[10]
  CL/F: 131 mL/min
Homo sapiens [11]
  Activity: 0%
[12]
  AUC(0-t): 615 ng·h/mL
Homo sapiens [13]
  Ratio: 2.9
Homo sapiens [14]
  Activity: 0%
Homo sapiens [15]
  Activity: 0%
[16]
  AUC(0-t): 128 ng·h/mL
Homo sapiens [17]
  Activity: 0%
Homo sapiens [18]
  Activity: 16.7%
Homo sapiens [19]
  Activity: 0%
Homo sapiens [20]
  Activity: 0%
Homo sapiens [21]
  Activity: 0%
Homo sapiens [22]
  Activity: 0%
[23]
  dose excreted: 5.05%
Homo sapiens [24]
  Activity: 0%
Homo sapiens [25]
  Ratio: 2.3
Homo sapiens [26]
  Activity: 0%
Homo sapiens [27]
  Ratio: 5.4
Homo sapiens [28]
  AUC: 779 ng·h/mL
[29]
  Cmax: 430 ng/mL

Source: ChEMBL document CHEMBL1629563, “Pharmacokinetic and safety evaluation of BILR 355, a second-generation nonnucleoside reverse transcriptase inhibitor, in healthy volunteers” (Antimicrob Agents Chemother, 2008)
